Screening results: PubChem BioAssay, several laboratories
AHR act – AHR activators, primary screen, cell-based, luminescence, luciferase reporter, human | Aryl hydrocarbon receptor (Homo sapiens), P35869 | AHR-responsive luciferase reporter cells | activation, % at 5 µM | hit rate 2.5% among 320,000 | AID 2796, 2010; in the data active = activation above about 47%;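 note: 0% = vehicle wells and 100% = reference agonist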
Target sequence (P35869 whole entry, looked up): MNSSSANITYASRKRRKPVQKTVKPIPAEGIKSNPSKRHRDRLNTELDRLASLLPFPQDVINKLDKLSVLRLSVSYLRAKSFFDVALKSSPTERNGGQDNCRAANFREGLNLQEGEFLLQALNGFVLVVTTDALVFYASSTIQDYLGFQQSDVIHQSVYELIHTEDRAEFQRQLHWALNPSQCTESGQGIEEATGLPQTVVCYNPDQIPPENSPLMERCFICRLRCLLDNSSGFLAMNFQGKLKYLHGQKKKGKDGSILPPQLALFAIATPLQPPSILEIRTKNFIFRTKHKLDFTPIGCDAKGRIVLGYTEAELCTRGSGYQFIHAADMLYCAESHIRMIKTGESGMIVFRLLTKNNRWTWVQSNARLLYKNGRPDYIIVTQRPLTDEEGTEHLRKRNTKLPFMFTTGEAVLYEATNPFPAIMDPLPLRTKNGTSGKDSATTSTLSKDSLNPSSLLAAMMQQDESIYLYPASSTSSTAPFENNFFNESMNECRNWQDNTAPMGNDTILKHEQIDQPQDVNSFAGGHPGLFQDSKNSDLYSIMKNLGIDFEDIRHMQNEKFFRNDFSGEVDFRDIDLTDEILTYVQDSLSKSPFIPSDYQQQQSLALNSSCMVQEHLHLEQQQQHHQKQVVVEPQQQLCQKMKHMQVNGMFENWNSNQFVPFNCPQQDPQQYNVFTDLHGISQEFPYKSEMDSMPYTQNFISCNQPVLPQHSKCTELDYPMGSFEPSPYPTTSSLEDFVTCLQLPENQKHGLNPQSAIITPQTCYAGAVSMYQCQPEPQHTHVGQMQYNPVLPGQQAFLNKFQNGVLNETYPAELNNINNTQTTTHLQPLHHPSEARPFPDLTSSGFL
Arrestin-AP2 inh – inhibitors of beta-arrestin/AP2 binding, primary screen, biochemical, GPCR trafficking, flow cytometry; beta-arrestin 1 C-terminal peptide binding to AP2 beta2-adaptin appendage (human); AID 504490, 2011; hit rate 0.31% among 340,000; FITC-arrestin peptide / GST-AP2 beads; AP2 beta2 appendage carries R879A mutation; inhibition, % at 10 µM;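 active = inhibition above a set limit, near 3 SD of compounds lacking own fluorescence, cut at about 54% in these data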;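 note: plate controls were DMSO wells for no effect and 5 µM unlabelled arrestin peptide for full effect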
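Measured by: flow cytometry, FL1 (488/535 nm); Material: AP2 appendage R879A on GSH beads; Evaluation: percent response; Timing: pre-incubation 12 min, peptide binding 1 h, room temperature; Also added: 50 nM FITC-arrestin peptide; Medium: PBS with 0.05% Tween 20 and 0.1% BSA.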
A3G deaminase – APOBEC3G DNA deaminase inhibitors, primary screen, biochemical, fluorescence, single-stranded DNA substrate, uHTS | recombinant A3G, ssDNA deamination FAM/TAMRA fluorescence | inhibition, % at 20 µM | hit rate 0.28% among 330,000 | AID 493012, 2011 | DNA dC->dU-editing enzyme APOBEC-3G (Homo sapiens), Q9HC16;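 active = inhibition of at least 40% at 20 µM, with no more than 30% in the related APOBEC3A deaminase screen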;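 note: plate controls were DMSO wells with A3G for no effect and wells lacking A3G enzyme for full effect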
A3A deaminase – APOBEC3A ssDNA deaminase inhibitors, primary screen, selectivity assay for APOBEC3G inhibitor project, biochemical, FAM/TAMRA oligo cleavage fluorescence | DNA dC->dU-editing enzyme APOBEC-3A (Homo sapiens), P31941 | recombinant A3A, FAM/TAMRA ssDNA deamination fluorescence | inhibition, % at 20 µM | hit rate 0.41% among 330,000 | AID 493011, 2011;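 active = at least 40% inhibition at 20 µM here, with at most 30% in a related deaminase screen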;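 note: plate controls were A3A with DMSO for no effect and wells lacking A3A enzyme for full effect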
UCH37 inh – inhibitors of human UCH37 deubiquitinase, primary screen, biochemical, Ub-AMC cleavage, fluorescence. hit rate 0.33% among 330,000. inhibition, % (no concentration beside the values). purified proteasome/UCH37;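 active = mean inhibition over replicate wells above about 20%, limit read from the data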;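 note: 0% = compound-free wells with enzyme and 100% = wells lacking proteasome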
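Signal – fluorescence, ex 355 nm, em 460 nm · System – Proteasome-bound UCH37 · Input – 0.15 nM proteasome as dispensed · Timing – 30 min preincubation with enzyme, 25 min cleavage at room temperature · Read-out basis – percent inhibition of cleavage signal versus uninhibited and no-proteasome wells · Medium – Tris-HCl pH 7.4 with ATP-MgCl2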
PolyA inhibitor – polyadenylation inhibitors in yeast reporter cells, primary screen, luminescence, S. cerevisiae; S. cerevisiae SKY197-pL101 polyadenylation reporter, beta-gal luminescence; efflux-impaired pdr1/pdr3 knockout yeast; score 100 = 6 SD above DMSO; activity score, % at 12 µM; hit rate 0.02% among 300,000;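 active = lowest replicate activity score at least 50, where 100 means six control SD above control mean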;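 note: yeast exposed to compound for 9 h at 30 °C; higher score means more reporter readthrough which indicates perturbed polyadenylation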
UCH37 confirm – retest of human UCH37 deubiquitinase inhibitors, confirmation, biochemical, Ub-AMC cleavage rate, fluorescence | shares compounds with UCH37 inh | Proteasome-bound UCH37 | inhibition, % at 20 µM | hit rate 27% among 480 | AID 624100, 2012;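 active = average inhibition over replicates above about 50%, so the earlier screening hit is confirmed, limit read from the data; inactive = the rest, counted as false positives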;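 note: based on cleavage rate fitted by regression over a 30 min kinetic read; 0% = proteasome plus Ub-AMC and 100% = Ub-AMC without proteasome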
An asterisk follows results filed as active; ? = inconclusive; / = not tested or not shown. Compounds with a hit are over-represented: about 3.4% of the library has one in this group of screens.

SMILES	AHR act	Arrestin-AP2 inh	A3G deaminase	A3A deaminase	UCH37 inh	PolyA inhibitor	UCH37 confirm
COc1ccc(/C=C/c2nc(N)nc(-c3ccccc3O)n2)cc1OC	21	-3	-1	0	3	-12	/
CC(=O)NC1=C(NC2CCS(=O)(=O)C2)C(=O)c2ccccc2C1=O (stereo unspecified)	9	19	2	-2	28*	1	27
O=C(O)c1cccc(NC2=C(n3nnc4ccccc43)C(=O)c3ccccc3C2=O)c1	2	-13	-8	-1	52*	?	55*
Cc1ccc(-n2c(SCC(=O)NN=Cc3ccc(C)s3)nnc2-c2ccccc2)cc1	/	/	/	/	2	/	/
CC(=O)C1=C(C)OC2(O)c3ccccc3C(=O)C12O (stereo unspecified)	-2	10	14	3	77*	-6	71*
C=CCOc1ccccc1C=NO	/	/	/	/	2	/	/
C[C@H](NC(=O)c1nc[nH]c1C(=O)N[C@@H](C)C(=O)OC(C)(C)C)C(=O)OCc1ccccc1	1	0	-15	-1	35*	1	-30
Cc1ccc(C(=O)NN=Cc2cc(Br)c(Br)o2)cn1	/	/	/	/	28*	/	13
Cc1nnc(C)n1N=Cc1cccnc1	/	/	/	/	5	/	/
C=C(C)C1CCC(C)=C1CC(C)(C)C=Nn1cnnc1 (stereo unspecified)	/	/	/	/	42*	/	58*
CC(C)(C)S(=O)(=O)C(C#N)=NNc1ccc(C#N)cc1	/	/	/	/	10	/	/
Cc1cc(C)nc(N/N=C/c2ccccc2)n1	4	-3	-10	0	/	17	/
CC(C)n1cc(/C=C/c2cc[n+](C)cc2)c2ccccc21	/	-22	-17	12	28*	0	19
COc1ccc(N2C(=O)CC(S/C(N)=N/N=C(C)c3cccs3)C2=O)cc1 (stereo unspecified)	/	/	/	/	4	/	/
NC(=S)NN=C1c2ccccc2-c2c(C(=O)O)cccc21	/	/	/	/	7	/	/
Nc1ccc(C(=O)OCC(=O)N2CCOCC2)cc1[N+](=O)[O-]	-1	-5	-7	-5	38*	19	8
O=C(Nc1ccc2ncccc2c1)c1ccccc1	6	-14	9	29	/	-5	/
O=C(c1ccco1)[C@@H]1[C@@H]2C(=O)N(c3ccccc3)C(=O)[C@@H]2C2c3ccccc3C=CN21 (stereo partly specified)	33	-2	5	-1	64*	-23	5
S=C(Nc1ccc(Nc2ccccc2)cc1)Nc1ccccn1	-3	4	-2	1	46*	-9	-4
Cc1cc(C(=O)NN=Cc2ccc(OCc3ccccc3)cc2)c(C)o1	/	/	/	/	2	/	/
COc1ccc(Cl)cc1C(=O)NCCN1CCOCC1	5	31	4	0	/	-12	/
CC(C)(C)c1cc[n+](C2=C([O-])c3ccccc3C(=O)/C2=N\S(=O)(=O)c2cccs2)cc1	-10	3	-9	-3	50*	-1	58*
Cc1cc(NC(=O)c2ccno2)no1	0	27	-8	-4	3	16	/
O=C(O)c1ccc(NC2=C(N3CCOCC3)C(=O)c3ccccc3C2=O)cc1	5	19	-7	-2	34*	-5	18
CC(=NNC(=O)c1ccc(N)cc1)C1CC1	/	/	/	/	-1	/	/
SMILES	AHR act	Arrestin-AP2 inh	A3G deaminase	A3A deaminase	UCH37 inh	PolyA inhibitor	UCH37 confirm
O=C1C(Nc2ccc(O)cc2)=CC(=NS(=O)(=O)c2cccs2)c2ccccc21	/	/	/	/	75*	/	42
CC(=O)N(C1=C(N)C(=O)c2ccccc2C1=O)C(C)C	0	7	-2	2	26*	-18	20
COc1cc(C=NNC(=O)Cc2cccs2)c([N+](=O)[O-])cc1OC	/	/	/	/	6	/	/
C(=N\Nc1nc(N2CCOCC2)nc(N2CCOCC2)n1)/c1ccco1	3	/	0	14	/	4	/
NC(=O)CC(NC(=O)Cc1ccc(Br)cc1)c1ccc(NCCOc2ccccc2)c([N+](=O)[O-])c1 (stereo unspecified)	0	-5	-3	0	36*	19	15
C=CCNc1nnc(-c2ccncc2)s1	2	-2	1	4	-198	0	/
COC1=C(c2ccccc2)C(=O)c2ccccc2C1=O	15	15	-4	-2	27*	/	33
CN(C)S(=O)(=O)c1ccc(C(=O)Nc2nnc(-c3cccs3)o2)cc1	4	-2	1	0	52*	5	3
Brc1cccc(C=NNc2nn[nH]n2)c1	/	/	/	/	4	/	/
CCOc1cc(C=NNC(=O)c2cccs2)cc([N+](=O)[O-])c1O	/	/	/	/	30*	/	40
CCOC(=O)C1=C(C)OC2(O)c3ccccc3C(=O)C12O (stereo unspecified)	-1	-11	-14	-4	79*	3	72*
CC(=O)N(N=C1Sc2ccccc2C1=O)c1ccc(C)cc1C	/	/	/	/	35*	/	26
CNC(=O)C(=O)Nc1ccc2c(c1)N(S(=O)(=O)c1cccs1)CCC2	0	1	-6	0	1	11	/
C=C(C)CNC(=S)N=Nc1c(O)[nH]c2ccc([N+](=O)[O-])cc12	26	11	-1	5	7	-13	/
CC(=Nn1cnnc1)c1ccccc1	/	/	/	/	1	/	/
COc1cc(OC)c2c(c1)C(=O)c1cc(OC)cc(OC)c1C2=O	14	-4	0	5	43*	1	31
COc1cc(C=NNc2nc(C)cc(=O)[nH]2)ccc1OC(=O)c1cccnc1	/	/	/	/	4	/	/
COc1ccccc1N(N=C1Sc2ccccc2C1=O)C(C)=O	/	/	/	/	71*	/	35
